Data reported in ChEMBL document CHEMBL3217642, “Mechanistic insight into inhibition of two-component system signaling” (Medchemcomm, 2013).
Activity calls are given as the source filed them. The rule behind the calls is not given here.

Tests used:
[1] = Binding affinity to Thermotoga maritima histidine kinase HK853 by STD-NMR analysis
Thermotoga maritima [2] = assay: Binding affinity to Thermotoga maritima histidine kinase HK853 by STD-NMR analysis in presence of ADP
Thermotoga maritima [3] = assay: Induction of Thermotoga maritima histidine kinase HK853 aggregation up to 10 mM by gel based assay
Procedure, shortened: (§1)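 Purified HK853 (0.44 μM) in 20 mM HEPES pH 7.5, with or without 0.1% final Triton X-100, incubated with varied analogue concentrations (DMSO ≤5% v/v) 4 h RT. Read by native-PAGE with silver staining (band disappearance), and by SDS-PAGE after BS3 crosslinking (100-fold molar excess, 2 h RT, quenched with 20 mM ammonium bicarbonate) with silver staining.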

Thermotoga maritima [4] = assay: Inhibition of Thermotoga maritima histidine kinase HK853 autophosphorylation up to 10 mM
Procedure, shortened: (§2)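 Purified HK853 (600 ng) in 50 mM Tris–HCl, 0.2 M KCl, 5 mM MgCl2, pH 7.8 preincubated 30 min with varied analogue concentrations (DMSO ≤5% v/v), then labeled with BODIPY-FL-ATPγS (2 μM final), 1 h RT in dark. Quenched with SDS loading buffer (unheated), resolved by SDS-PAGE, fluorescence band intensity integrated; gels then coomassie stained.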

[5] = Inhibition of Thermotoga maritima histidine kinase HK853 autophosphorylation; procedure, shortened: as §2
Thermotoga maritima [6] = assay: Displacement of BODIPY-FL-ATP-gamma-S from Thermotoga maritima histidine kinase HK853 at 1 mM to 600 uM; procedure, shortened: as §2
Thermotoga maritima [7] = assay: Induction of Thermotoga maritima histidine kinase HK853 aggregation up to 1000 uM by gel based assay; procedure, shortened: as §1
Thermotoga maritima [8] = assay: Inhibition of Thermotoga maritima histidine kinase HK853 autophosphorylation at 10 mM; procedure, shortened: as §2
Thermotoga maritima [9] = assay: Binding affinity to Thermotoga maritima histidine kinase HK853 D411A mutant by STD-NMR analysis

| IC50 [5] | inhibition (Thermotoga maritima [6]) | Structure (SMILES) | Kd [1] | further results |
| --- | --- | --- | --- | --- |
|  | Active | CCCCCCCOc1ccc(CCNC(=N)N)cc1 |  |  |
|  | Active | CCCCCCCCCCOc1ccc(CCNC(=N)N)cc1 |  |  |

The next lines start with the compound.

| Structure (SMILES) | IC50 [5] | inhibition (Thermotoga maritima [6]) | Kd [1] | further results |
| --- | --- | --- | --- | --- |
| CS(=O)(=O)c1ccc(CCNC(=N)N)cc1 |  |  | 580 µM | Activity (Thermotoga maritima [2]): inactive; Activity (Thermotoga maritima [3]): inactive; inhibition (Thermotoga maritima [4]): Active |
| CCCN(C(=O)/C(C#N)=C(/C)O)c1nc(-c2ccc(C(C)(C)C)cc2)cs1 | 30 µM |  |  |  |
| C/C(=C/CC(C)(C)/C=C/C(=O)N[C@@H](Cc1c[nH]c2ccccc12)C(=O)O)CC/C=C(\C)Br | 44 µM |  |  |  |
| N=C(N)NCCc1ccc(O)cc1 |  |  | 2410 µM | inhibition (Thermotoga maritima [7]): inactive; inhibition (Thermotoga maritima [8]): inactive; Activity (Thermotoga maritima [9]): inactive |
